Values after ≈ are worked out from the molar mass of the structure shown.
Experiments:
Salmonella typhi = assay: Antibacterial activity against Salmonella typhi at 50 to 100 uM after 24 hrs by well diffusion method; type: functional, Salmonella enterica subsp. enterica serovar Typhi; design: unit not given here
How it was run: (§1)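 Nutrient agar plates with 10 mm wells cut by cork borer; 24-h subcultured bacteria swabbed on. Compounds dissolved in chloroform, 50 to 100 μM added to wells, gentamycin as standard. Incubated 24 h at 24–28 °C; inhibition zone diameter measured and converted to percent inhibition.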

[1] = system: Mycobacterium tuberculosis; assay: Antitubercular activity against Mycobacterium tuberculosis H37Rv by MABA assay; type: functional
How it was run: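 Actives re-tested at lower concentrations against H37Rv (ATCC 27294) in BACTEC 12B medium by Microplate Alamar Blue Assay. MIC taken as lowest concentration giving […] fluorescence reduction versus controls; rifampin reference.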

[2] = Cytotoxicity against Vero-C1008 cells at 6.25 to 50 ug/mL by neutral red uptake assay; type: cell-based; conditions: chlorocebus sabaeus
How it was run: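 Vero-C-1008 cells exposed to 6.25 to 50 μg/mL compound; viability read by neutral red uptake.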

Pseudomonas aeruginosa = assay: Antibacterial activity against Pseudomonas aeruginosa at 50 to 100 uM after 24 hrs by well diffusion method; type: functional; how it was run: as §1
Staphylococcus aureus = assay: Antibacterial activity against Staphylococcus aureus at 50 to 100 uM after 24 hrs by well diffusion method; type: functional; how it was run: as §1
Escherichia coli = assay: Antibacterial activity against Escherichia coli at 50 to 100 uM after 24 hrs by well diffusion method; type: functional; how it was run: as §1

Row | Compound | Inhibition (Salmonella typhi) | MIC [1] [µg/mL] | Activity [2] | inhibition zone (Pseudomonas aeruginosa) [mm] | inhibition zone (Staphylococcus aureus) [mm] | inhibition zone (Escherichia coli) [mm] | inhibition (Salmonella typhi; Salmonella enterica subsp. enterica serovar Typhi) [%] | inhibition (Pseudomonas aeruginosa) [%] | inhibition (Staphylococcus aureus) [%] | inhibition (Escherichia coli) [%]
1 | CC(=O)NNC(=O)CSc1nnc(Cc2csc(NC(C)=O)n2)n1NC(=O)c1cccc([N+](=O)[O-])c1 | 29 | < 6.25 | Non-toxic | 34 | 33 | 30 |  |  |  | 
2 | CC(=O)Nc1nc(Cc2nnc(SCC(=O)NNC(=O)c3ccccc3)n2NC(=O)c2cccc([N+](=O)[O-])c2)cs1 | 27 | < 6.25 | Non-toxic | 30 | 32 | 30 |  |  |  | 
3 | O=C(O)CCNc1nc(Cc2nnc(SCSc3nnc(Cc4csc(NCCC(=O)O)n4)n3NC(=O)c3ccc(Cl)cc3)n2NC(=O)c2ccc(Cl)cc2)cs1 | 20 | < 6.25 | Non-toxic | 29 | 21 | 22 |  |  |  | 
4 | COC(=O)CSc1nnc(Cc2csc(NCCC(=O)O)n2)n1NC(=O)c1cccc([N+](=O)[O-])c1 | 20 | < 6.25 | Non-toxic | 22 | 22 |  |  |  |  | 
5 | O=C(CCl)NNC(=O)CSc1nnc(Cc2csc(NC(=O)CCl)n2)n1NC(=O)c1cccc([N+](=O)[O-])c1 | 18 | < 6.25 | Non-toxic | 16 | 14 | 12 |  |  |  | 
6 | CC(=O)NNC(=O)CSc1nnc(Cc2csc(NC(=O)c3ccccc3)n2)n1NC(=O)c1ccc(Cl)cc1 | 19 | < 6.25 | Non-toxic | 24 | 26 | 21 |  |  |  | 
7 | COC(=O)CSc1nnc(Cc2csc(NC(=O)c3ccccc3)n2)n1NC(=O)c1ccc(Cl)cc1 | 16 | < 6.25 | Non-toxic | 22 | 22 | 20 |  |  |  | 
8 | O=C(O)CCNc1nc(Cc2nnc(SCC(=O)NNC(=O)c3ccccc3)n2NC(=O)c2cccc([N+](=O)[O-])c2)cs1 | 14 | < 6.25 | Non-toxic | 10 | 12 | 10 |  |  |  | 
9 | O=C(CSc1nnc(Cc2csc(NC(=O)CCl)n2)n1NC(=O)c1ccc(Cl)cc1)NNC(=O)c1ccccc1 | 20 | < 6.25 | Non-toxic | 26 | 21 | 21 |  |  |  | 
10 | CC(=O)Nc1nc(Cc2nnc(SCSc3nnc(Cc4csc(NC(C)=O)n4)n3NC(=O)c3ccc(Cl)cc3)n2NC(=O)c2ccc(Cl)cc2)cs1 | 17 | < 6.25 | Non-toxic | 21 | 24 | 24 |  |  |  | 
11 | O=C(O)CCNc1nc(Cc2nnc(SCSc3nnc(Cc4csc(NCCC(=O)O)n4)n3NC(=O)c3cccc([N+](=O)[O-])c3)n2NC(=O)c2cccc([N+](=O)[O-])c2)cs1 | 18 | < 6.25 | Non-toxic | 26 | 25 | 21 |  |  |  | 
12 | O=C(CSc1nnc(Cc2csc(NC(=O)c3ccccc3)n2)n1NC(=O)c1cccc([N+](=O)[O-])c1)NNC(=O)c1ccccc1 | 12 | < 6.25 | Non-toxic | 12 | 18 | 14 |  |  |  | 
13 | COC(=O)CSc1nnc(Cc2csc(NC(=O)CCl)n2)n1NC(=O)c1cccc([N+](=O)[O-])c1 | 20 | < 6.25 | Non-toxic | 24 | 26 | 20 |  |  |  | 
14 | COC(=O)CSc1nnc(Cc2csc(NC(=O)c3ccccc3)n2)n1NC(=O)c1cccc([N+](=O)[O-])c1 | 24 | < 6.25 | Non-toxic | 11 | 22 | 24 |  |  |  | 
15 | Nn1c(S)nnc1CSc1nnc(Cc2csc(NC(=O)CCl)n2)n1NC(=O)c1cccc([N+](=O)[O-])c1 | 21 | < 6.25 | Non-toxic | 26 | 20 | 18 |  |  |  | 
16 | CO[C@H]1/C=C/O[C@@]2(C)Oc3c(C)c(O)c4c(O)c(c(/C=N/N5CCN(C)CC5)c(O)c4c3C2=O)NC(=O)/C(C)=C\C=C\[C@H](C)[C@H](O)[C@@H](C)[C@@H](O)[C@@H](C)[C@H](OC(C)=O)[C@@H]1C [RIFAMPIN] |  | 0.015 (≈ 0.0182 µM) |  |  |  |  |  |  |  | 
17 | O=C(Nc1nc(Cc2nnc(SCSc3nnc(Cc4csc(NC(=O)c5ccccc5)n4)n3NC(=O)c3ccc(Cl)cc3)n2NC(=O)c2ccc(Cl)cc2)cs1)c1ccccc1 | 12 | < 6.25 | Non-toxic | 27 | 29 | 20 |  |  |  | 
18 | CC(=O)Nc1nc(Cc2nnc(SCSc3nnc(Cc4csc(NC(C)=O)n4)n3NC(=O)c3cccc([N+](=O)[O-])c3)n2NC(=O)c2cccc([N+](=O)[O-])c2)cs1 | 26 | < 6.25 | Non-toxic | 32 | 27 | 26 |  |  |  | 
19 | Nn1c(S)nnc1Cc1csc(NC(=O)CCl)n1 | 12 |  | Non-toxic | 17 | 18 | 14 |  |  |  | 
20 | Nn1c(S)nnc1CSc1nnc(Cc2csc(NC(=O)CCl)n2)n1NC(=O)c1ccc(Cl)cc1 | 20 | < 6.25 | Non-toxic | 20 | 27 | 22 |  |  |  | 
21 | O=C(CSc1nnc(Cc2csc(NC(=O)CCl)n2)n1NC(=O)c1cccc([N+](=O)[O-])c1)NNC(=O)c1ccccc1 | 18 | < 6.25 | Non-toxic | 18 | 21 | 10 |  |  |  | 
22 | CC(=O)Nc1nc(Cc2nnc(SCc3nnc(S)n3N)n2NC(=O)c2ccc(Cl)cc2)cs1 | 18 | < 6.25 | Non-toxic | 21 | 28 | 23 |  |  |  | 
23 | O=C(O)CCNc1nc(Cc2nnc(SCC(=O)NNC(=O)c3ccccc3)n2NC(=O)c2ccc(Cl)cc2)cs1 | 23 | < 6.25 | Non-toxic | 25 | 18 | 19 |  |  |  | 
24 | COC(=O)CSc1nnc(Cc2csc(NCCC(=O)O)n2)n1NC(=O)c1ccc(Cl)cc1 | 18 | < 6.25 | Non-toxic | 24 | 26 | 22 |  |  |  | 
25 | GENTAMICIN |  |  |  |  |  |  | 30 | 35 | 34 | 31
26 | O=C(CCl)NNC(=O)CSc1nnc(Cc2csc(NC(=O)CCl)n2)n1NC(=O)c1ccc(Cl)cc1 |  | < 6.25 | Non-toxic |  | 24 | 18 |  |  |  | 
27 | O=C(O)CCNc1nc(Cc2nnc(SCC(=O)NNC(=O)CCl)n2NC(=O)c2ccc(Cl)cc2)cs1 |  | < 6.25 | Non-toxic |  |  |  |  |  |  | 
